Test results taken from ChEMBL document CHEMBL1127046, “Antitumor agents. 3. Synthesis and biological activity of 4 beta-alkyl derivatives containing hydroxy, amino, and amido groups of 4'-O-demethyl-4-desoxypodophyllotoxin as antitumor agents” (J Med Chem, 1993).
≈ marks a conversion by molar mass, not a printed value.

What was measured:
[1] = Inhibition of growth of lung small cell carcinoma RERF-LC-MA cell line; format: functional; conditions: Homo sapiens; read-out: ED50 (the source's name)
How it was run: (§1)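 Cells were seeded and cultured for 24 h, then exposed to drug for 96 or 4 h. Cells were counted by hemocytometer. IC50 is the concentration giving a 50% reduction in cell number relative to control.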

[2] = tested on: Lewis lung carcinoma cell line; assay: Percentage inhibition of tumor growth at the lewis lung dose of 7 (mg/kg/day); (p<0.05); format: functional, Mus musculus
How it was run: (§2)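 Lewis lung carcinoma fragments (2 mm3) implanted sc into male BDF1 mice (5 weeks) on day 0. Compound given iv on days 4–8, in saline or saline with 3.5% DMSO and 6.5% Tween 80. Seven mice per group, 10 controls. Percent inhibition from mean tumour weight versus control on day 17; p<0.05, 0.01 or 0.001 versus control.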

[3] = tested on: Lewis lung carcinoma cell line; assay: Antitumor activity in vivo expressed as the percentage increase in life span at the dose of 21 (mg/kg/day); (p<0.005); format: functional, Mus musculus
L1210 [4] = assay: Antitumor activity in vivo expressed as the percentage increase in life span at the dose of 10 (mg/kg/day); format: functional, Mus musculus
Homo sapiens = organism: Homo sapiens; assay: Inhibition of growth of hepatoma HLE cell line; format: functional; conditions: read-out: ED50 (the source's name); how it was run: as §1
[5] = tested on: Lewis lung carcinoma cell line; assay: Mean body weight change at the dose of 7 (mg/kg/day); format: functional, Mus musculus
How it was run: (§3)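 Male BDF1 mice (5 weeks) given 3.2 x 10^5 Lewis lung carcinoma cells iv on day 0, then dosed iv on days 1–5. Seven mice per group, 14 controls. Mean body weight change (g) taken from day 0 to day 6.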

COLO 320DM [6] = assay: Inhibition of growth of colon carcinoma COLO 320DM; format: functional; conditions: Homo sapiens, read-out: ED50 (the source's name); how it was run: as §1
[7] = tested on: Lewis lung carcinoma cell line; assay: Mean body weight change at the dose of 12 (mg/kg/day); format: functional, Mus musculus; how it was run: as §3
[8] = Inhibition of DNA topoisomerase II from rat liver measured as 50% reduction in the amount of minicircle DNA relative to the control
P388 [9] = assay: Increased life span at the P388 dose of 4 (mg/kg/day); format: functional, Mus musculus
How it was run: (§4)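 P388 leukaemia, 1 × 10^6 cells given sc to male CDF1 mice (5 weeks old) on day 0. Drug was dosed iv on days 1–5 in saline with 3.5% DMSO and 6.5% Tween 80. Groups had 7 mice; controls had 10. ILS was calculated from mean survival time of treated versus control mice, excluding 30-day survivors.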

[10] = Inhibition of growth of renal cancer G-402 cell line; format: functional; conditions: Homo sapiens, read-out: ED50 (the source's name)
How it was run: (§5)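 Human tumour cell lines plated and grown 24 h in a CO2 incubator, then exposed to compound for 96 or 4 h. Cells counted by hemocytometer. IC50 is the concentration giving 50% reduction in cell number versus untreated control.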

[11] = Inhibition of growth of lung non-small cell carcinoma PC-7 cell line; format: functional; conditions: Homo sapiens, read-out: ED50 (the source's name); how it was run: as §1
[12] = Inhibition of growth of colon carcinoma COLO 2-1 cell line; format: functional; conditions: Homo sapiens, read-out: ED50 (the source's name); how it was run: as §1
A549 = assay: Inhibition of growth of lung non-small cell carcinoma A-549 cell line; format: functional; conditions: Homo sapiens, read-out: ED50 (the source's name); how it was run: as §1
[13] = tested on: Lewis lung carcinoma cell line; assay: Mean body weight change at the dose of 2.3 (mg/kg/day); format: functional, Mus musculus; how it was run: as §3
L1210 [14] = assay: The number of mice survived for 30 days; format: functional, Mus musculus
[15] = Inhibition of growth of hepatoma HLF cell line; format: functional; conditions: Homo sapiens, read-out: ED50 (the source's name); how it was run: as §1
[16] = tested on: Lewis lung carcinoma cell line; assay: Percentage inhibition of tumor growth at the lewis lung dose of 12 (mg/kg/ day); (p<0.01); format: functional, Mus musculus; how it was run: as §2
[17] = tested on: Lewis lung carcinoma cell line; assay: Antitumor activity in vivo expressed as the percentage increase in life span at the dose of 4 (mg/kg/day); (p<0.001); format: functional, Mus musculus
[18] = tested on: Lewis lung carcinoma cell line; assay: Antitumor activity in vivo expressed as the percentage increase in life span at the dose of 12 (mg/kg/day); (p<0.001); format: functional, Mus musculus
P388 [19] = assay: Increased life span at the P388 dose of 7 (mg/kg/day); format: functional, Mus musculus; how it was run: as §4
P388 [20] = assay: Increased life span at the P388 dose of 2.3 (mg/kg/day); format: functional, Mus musculus; how it was run: as §4
[21] = tested on: Lewis lung carcinoma cell line; assay: Mean body weight change at the dose of 4 (mg/kg/day); format: functional, Mus musculus; how it was run: as §3
[22] = tested on: Lewis lung carcinoma cell line; assay: Antitumor activity in vivo expressed as the percentage increase in life span at the dose of 2.32 (mg/kg/day); (p<0.005); format: functional, Mus musculus
P388 [23] = assay: Cytotoxicity against P388 leukemia; format: functional, cell-based; conditions: Mus musculus
[24] = tested on: Lewis lung carcinoma cell line; assay: Antitumor activity in vivo expressed as the percentage increase in life span at the dose of 7 (mg/kg/day); (p<0.001); format: functional, Mus musculus
SBC-3 = assay: Inhibition of growth of lung small cell carcinoma SBC-3 cell line; format: functional; conditions: Homo sapiens, read-out: ED50 (the source's name); how it was run: as §5
[25] = tested on: Lewis lung carcinoma cell line; assay: Mean body weight change at the dose of 21 (mg/kg/day); format: functional, Mus musculus; how it was run: as §3
ACHN = assay: Inhibition of growth of renal cancer ACHN cell line; format: functional; conditions: Homo sapiens, read-out: ED50 (the source's name); how it was run: as §5
Tubulin = Tubulin (Bos taurus, UniProt Q6B856+Q862L2+Q862F3); assay: Drug concentration needed to produce a 50% reduction of bovine brain tubulin polymerization relative to the control
L1210 [26] = assay: Increase in life span at the dose of 2.5 (mg/kg/day); format: functional, Mus musculus
COLO 320DM [27] = assay: Inhibition of growth of colon carcinoma COLO 320DM cell line; format: functional; conditions: Homo sapiens, read-out: ED50 (the source's name); how it was run: as §1
[28] = tested on: Lewis lung carcinoma cell line; assay: Mean body weight change after inoculation of 3.2 x 10 e 5 cells iv and administration of compounds iv from days 1-5 at the dose of 2.3 (mg/kg/day); format: functional, Mus musculus; how it was run: as §3
[29] = tested on: Lewis lung carcinoma cell line; assay: Antitumor activity in vivo expressed as the percentage increase in life span at the lewis lung dose of 0.77 (mg/kg/day); format: functional, Mus musculus
L1210 [30] = assay: The number of mice survived for 30 days at the dose of 2.5 (mg/kg/day); format: functional, Mus musculus
[31] = tested on: Lewis lung carcinoma cell line; assay: Antitumor activity in vivo expressed as the percentage increase in life span at the lewis lung dose of 1.3 (mg/kg/day); format: functional, Mus musculus
P388 [32] = assay: Increased life span at the P388 dose of 1.3 (mg/kg/day); format: functional, Mus musculus; how it was run: as §4
[33] = tested on: Lewis lung carcinoma cell line; assay: Mean body weight change after inoculation of 3.2 x 10 e 5 cells iv and administration of compounds iv from days 1-5 at the dose of 0.77 (mg/kg/day); format: functional, Mus musculus; how it was run: as §3
[34] = tested on: Lewis lung carcinoma cell line; assay: Mean body weight change after inoculation of 3.2 x 10 e 5 cells iv and administration of compounds iv from days 1-5 at the dose of 1.3 (mg/kg/day); format: functional, Mus musculus; how it was run: as §3
[35] = tested on: Lewis lung carcinoma cell line; assay: Mean body weight change after inoculation of 3.2 x 10 e 5 cells iv and administration of compounds iv from days 1-5 at the dose of 4 (mg/kg/day); format: functional, Mus musculus; how it was run: as §3
[36] = tested on: Lewis lung carcinoma cell line; assay: Percentage inhibition of tumor growth at the dose of 2.3 (mg/kg/ day); format: functional, Mus musculus; how it was run: as §2
[37] = tested on: Lewis lung carcinoma cell line; assay: Antitumor activity in vivo expressed as the percentage increase in life span at the lewis lung dose of 4 (mg/kg/day); format: functional, Mus musculus
L1210 [38] = assay: Antitumor activity in vivo expressed as the percentage increase in life span at the dose of 2.5 (mg/kg/day); format: functional, Mus musculus
P388 [39] = assay: Increased life span at the P388 dose of 0.8 (mg/kg/day); format: functional, Mus musculus; how it was run: as §4
[40] = tested on: Lewis lung carcinoma cell line; assay: Antitumor activity in vivo expressed as the percentage increase in life span at the lewis lung dose of 2.3 (mg/kg/day); format: functional, Mus musculus
[41] = tested on: Lewis lung carcinoma cell line; assay: Percentage inhibition of tumor growth at the dose of 4 (mg/kg/ day); format: functional, Mus musculus; how it was run: as §2

## COc1cc([C@@H]2c3cc4c(cc3[C@@H](O[C@@H]3O[C@@H]5CO[C@@H](C)O[C@H]5[C@H](O)[C@H]3O)[C@H]3COC(=O)[C@H]23)OCO4)cc(OC)c1O [ETOPOSIDE]
[1]
  EC50: > 59 µg/mL
[2]
  Inhibition: 39%
[3]
  ILS max: 91%
L1210 [4]
  ILS max: 102%
Homo sapiens
  EC50: 1.5 µg/mL (≈ 2.55 µM)
[5]
  bwc: -0.8 g
COLO 320DM [6]
  EC50: 14 µg/mL (≈ 23.8 µM)
[7]
  bwc: -2.6 g
[8]
  IC50: 59.2 µM
P388 [9]
  ILS max: 196%
[10]
  EC50: 4.8 µg/mL (≈ 8.16 µM)
[11]
  EC50: 35 µg/mL (≈ 59.5 µM)
[12]
  EC50: 59 µg/mL (≈ 100 µM)
A549
  EC50: 2.9 µg/mL (≈ 4.93 µM)
[13]
  bwc: 0 g
L1210 [14]
  Survivors: 3
[15]
  EC50: 19 µg/mL (≈ 32.3 µM)
[16]
  Inhibition: 60%
[17]
  ILS max: 24%
[18]
  ILS max: 81%
P388 [19]
  ILS max: 226%
P388 [20]
  ILS max: 151%
[21]
  bwc: -0.4 g
[22]
  ILS max: 17%
P388 [23]
  IC50: 0.01 µM
[24]
  ILS max: 21%
SBC-3
  EC50: 1.6 µg/mL (≈ 2.72 µM)
[25]
  bwc: -3.8 g
ACHN
  EC50: 13 µg/mL (≈ 22.1 µM)

## COc1cc([C@@H]2c3cc4c(cc3[C@@H](CCN(C)C)C3COC(=O)[C@@H]32)OCO4)cc(OC)c1O.Cl (stereo partly specified)
[8]
  IC50: 36.7 µM
Tubulin
  IC50: > 100 µM
L1210 [26]
  ILS max: 67%
P388 [23]
  IC50: 0.06 µM

## COc1cc([C@@H]2c3cc4c(cc3[C@@H](CCN(C)CCN(C)C)C3COC(=O)[C@@H]32)OCO4)cc(OC)c1O.Cl.Cl (stereo partly specified)
COLO 320DM [27]
  EC50: 2 µg/mL
[28]
  bwc: -0.7 g
[1]
  EC50: 14 µg/mL
[29]
  ILS max: 38%
L1210 [30]
  Survivors: 6
Homo sapiens
  EC50: 0.23 µg/mL
[8]
  IC50: 32.5 µM
[10]
  EC50: 0.33 µg/mL
[31]
  ILS max: 72%
[11]
  EC50: 3.5 µg/mL
P388 [32]
  ILS max: 196%
[33]
  bwc: 0.44 g
[12]
  EC50: 13 µg/mL
A549
  EC50: 0.82 µg/mL
[34]
  bwc: 0.2 g
[35]
  bwc: -2.9 g
[15]
  EC50: 2.8 µg/mL
[36]
  Inhibition: 51%
Tubulin
  IC50: > 99 µM
P388 [20]
  ILS max: 236%
[37]
  ILS max: 209%
L1210 [38]
  ILS max: 103%
P388 [39]
  ILS max: 116%
[40]
  ILS max: 90%
P388 [23]
  IC50: 0.001 µM
SBC-3
  EC50: 0.41 µg/mL
ACHN
  EC50: 2 µg/mL
[41]
  Inhibition: 95%
